ChEMBL document CHEMBL2390879, “Inhibition of monoamine oxidase by phthalide analogues” (Bioorg Med Chem Lett, 2013)

What was measured:
[1] = biological target: T1, Amine oxidase [flavin-containing] A (Homo sapiens, UniProt P21397); test: Inhibition of human recombinant monoamine oxidase-A assessed as kynuramine conversion to […] after 20 mins by fluorescence spectrophotometric analysis
T1 sequence (P21397 whole entry): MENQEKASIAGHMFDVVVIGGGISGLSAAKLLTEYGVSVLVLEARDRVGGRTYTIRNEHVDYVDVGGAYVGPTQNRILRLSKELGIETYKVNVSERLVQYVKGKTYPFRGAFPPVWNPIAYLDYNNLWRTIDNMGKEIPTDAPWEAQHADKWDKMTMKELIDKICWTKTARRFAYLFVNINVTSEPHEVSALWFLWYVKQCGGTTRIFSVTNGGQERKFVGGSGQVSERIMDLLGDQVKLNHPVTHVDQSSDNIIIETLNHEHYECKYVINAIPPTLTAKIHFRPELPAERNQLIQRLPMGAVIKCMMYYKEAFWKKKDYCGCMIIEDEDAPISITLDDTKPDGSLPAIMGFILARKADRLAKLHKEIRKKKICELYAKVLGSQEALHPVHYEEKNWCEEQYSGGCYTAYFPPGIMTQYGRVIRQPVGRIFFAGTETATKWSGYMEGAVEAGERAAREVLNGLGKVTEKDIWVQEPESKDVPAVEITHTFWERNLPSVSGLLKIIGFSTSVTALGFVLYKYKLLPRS

[2] = biological target: T2, Amine oxidase [flavin-containing] B (Homo sapiens, UniProt P27338); test: Inhibition of human recombinant monoamine oxidase-B assessed as kynuramine conversion to 6-hydroxyquinoline after 20 mins by fluorescence spectrophotometric analysis
T2 sequence (P27338 whole entry): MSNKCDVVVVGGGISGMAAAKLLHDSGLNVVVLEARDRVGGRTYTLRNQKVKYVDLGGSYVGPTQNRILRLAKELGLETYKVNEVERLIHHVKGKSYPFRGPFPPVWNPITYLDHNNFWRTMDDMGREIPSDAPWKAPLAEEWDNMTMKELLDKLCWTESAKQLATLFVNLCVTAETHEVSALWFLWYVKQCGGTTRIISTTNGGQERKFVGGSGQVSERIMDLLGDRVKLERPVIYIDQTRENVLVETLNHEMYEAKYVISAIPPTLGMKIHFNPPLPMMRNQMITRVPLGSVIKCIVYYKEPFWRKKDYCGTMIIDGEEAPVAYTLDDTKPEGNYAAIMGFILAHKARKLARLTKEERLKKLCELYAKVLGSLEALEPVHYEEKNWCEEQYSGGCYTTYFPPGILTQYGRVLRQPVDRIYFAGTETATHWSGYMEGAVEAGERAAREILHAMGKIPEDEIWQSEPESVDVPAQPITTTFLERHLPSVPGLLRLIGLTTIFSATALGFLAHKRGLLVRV

Homo sapiens = species on record: Homo sapiens; test: Selectivity index, ratio of IC50 for human recombinant monoamine oxidase-A to IC50 for human recombinant monoamine oxidase-B
In short: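 Selectivity for MAO-B, given as IC50(MAO-A)/IC50(MAO-B). Both IC50s came from recombinant human enzymes, with kynuramine oxidation to fluorescent […] read at ex 310 / em 400 nm in alkaline medium.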

[3] = biological target: T1, Amine oxidase [flavin-containing] A; test: (§1) Irreversible inhibition of human recombinant monoamine oxidase-A using kynuramine as substrate assessed as residual enzyme activity treated at 10 times IC50 preincubated for 30 mins prior to substrate addition followed by 100 fold dilution measured after 20 mins by fluorescence spectrophotometric analysis relative to control
[4] = biological target: T1, Amine oxidase [flavin-containing] A; test: as §1, with “Reversible” for “Irreversible”
[5] = biological target: T1, Amine oxidase [flavin-containing] A; test: Competitive inhibition of human recombinant monoamine oxidase-A using kynuramine as substrate by Cheng and Prusoff equation analysis
[6] = biological target: T1, Amine oxidase [flavin-containing] A; test: Competitive inhibition of human recombinant monoamine oxidase-A using kynuramine as substrate by Lineweaver-Burk plot analysis
In short: (§2)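 Recombinant human MAO-A or MAO-B with kynuramine as substrate. Initial rates were recorded at 4 substrate concentrations, without inhibitor and with three inhibitor concentrations. Lineweaver–Burk (1/v vs 1/[S]) plots were built from these rates. Product […] was read by fluorescence in alkaline medium (ex 310 nm, em 400 nm).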

[7] = biological target: T1, Amine oxidase [flavin-containing] A; test: as §1, with “Reversible inhibition” for “Irreversible inhibition”, “at 100” for “at 10”
[8] = biological target: T2, Amine oxidase [flavin-containing] B; test: Inhibition of human recombinant monoamine oxidase-B assessed as kynuramine conversion to […] at 100 uM after 20 mins by fluorescence spectrophotometric analysis
[9] = biological target: T3, Amine oxidase [flavin-containing] B (Rattus norvegicus, UniProt P19643); test: Inhibition of rat brain monoamine oxidase-B
T3 sequence (P19643 whole entry): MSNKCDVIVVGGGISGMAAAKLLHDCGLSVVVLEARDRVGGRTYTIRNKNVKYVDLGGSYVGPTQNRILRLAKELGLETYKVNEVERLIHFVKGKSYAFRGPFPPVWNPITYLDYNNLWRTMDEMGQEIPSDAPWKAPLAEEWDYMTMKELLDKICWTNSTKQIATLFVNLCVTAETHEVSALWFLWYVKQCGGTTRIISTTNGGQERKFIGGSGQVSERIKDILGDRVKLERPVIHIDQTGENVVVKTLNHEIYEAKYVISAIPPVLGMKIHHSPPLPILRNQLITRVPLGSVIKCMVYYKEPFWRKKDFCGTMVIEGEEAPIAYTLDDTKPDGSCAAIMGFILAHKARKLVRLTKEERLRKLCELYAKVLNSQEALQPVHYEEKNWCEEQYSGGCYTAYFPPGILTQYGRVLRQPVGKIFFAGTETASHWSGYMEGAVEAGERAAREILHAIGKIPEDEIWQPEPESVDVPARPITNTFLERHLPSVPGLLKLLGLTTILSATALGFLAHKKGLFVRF

[10] = biological target: T2, Amine oxidase [flavin-containing] B; test: Ratio of phthalide IC50 to compound IC50 for human recombinant monoamine oxidase-B
[11] = biological target: T2, Amine oxidase [flavin-containing] B; test: as §1, with “Reversible inhibition” for “Irreversible inhibition”, “monoamine oxidase-B” for “monoamine oxidase-A”, “at 100” for “at 10”
[12] = biological target: T2, Amine oxidase [flavin-containing] B; test: as §1, with “Reversible” for “Irreversible”, “oxidase-B” for “oxidase-A”
[13] = biological target: T2, Amine oxidase [flavin-containing] B; test: Competitive inhibition of human recombinant monoamine oxidase-B using kynuramine as substrate by Cheng and Prusoff equation analysis
[14] = biological target: T2, Amine oxidase [flavin-containing] B; test: Quasi-reversible inhibition of human recombinant monoamine oxidase-B using kynuramine as substrate treated at 10 to 100 times IC50 preincubated for 30 mins prior to substrate addition followed by 100 fold dilution measured after 20 mins by fluorescence spectrophotometric analysis
[15] = biological target: T2, Amine oxidase [flavin-containing] B; test: Competitive inhibition of human recombinant monoamine oxidase-B using kynuramine as substrate by Morrison equation analysis
[16] = biological target: T2, Amine oxidase [flavin-containing] B; test: Competitive inhibition of human recombinant monoamine oxidase-B using kynuramine as substrate by Lineweaver-Burk plot analysis; in short: as §2

O=C1OCc2ccc(OCc3cccc(Br)c3)cc21
IC50 [1]: 629 nM | IC50 [2]: 3.5 nM | Ratio IC50 (Homo sapiens): 180

O=C1OCc2ccc(OCCOc3ccc(Cl)cc3)cc21
IC50 [1]: 137 nM | IC50 [2]: 11 nM | Ratio IC50 (Homo sapiens): 13

O=C1OCc2ccc(OCc3ccc(Br)cc3)cc21
IC50 [1]: 227 nM | IC50 [2]: 2.4 nM | Ratio IC50 (Homo sapiens): 96

Cc1ccc(CCOc2ccc3c(c2)C(=O)OC3)cc1
IC50 [1]: 7330 nM | IC50 [2]: 81 nM | Ratio IC50 (Homo sapiens): 90

O=C1OCc2ccc(OCCc3ccccc3)cc21
IC50 [1]: 3210 nM | IC50 [2]: 47 nM | Ratio IC50 (Homo sapiens): 68

C#CCN(C)Cc1ccccc1 [PARGYLINE]
Activity [3]: 1%

O=C1OCc2ccc(OCc3ccc(F)cc3)cc21
IC50 [1]: 542 nM | IC50 [2]: 6.4 nM | Ratio IC50 (Homo sapiens): 84

O=C1OCc2ccc(OCCc3ccc(F)cc3)cc21
IC50 [1]: 1070 nM | IC50 [2]: 68 nM | Ratio IC50 (Homo sapiens): 16

Cc1ccc(COc2ccc3c(c2)C(=O)OC3)cc1
IC50 [1]: 1060 nM | IC50 [2]: 9 nM | Ratio IC50 (Homo sapiens): 118

O=C1OCc2ccccc21
IC50 [1]: 44900 nM | IC50 [2]: 28600 nM | Ratio IC50 (Homo sapiens): 1.6

O=C1OCc2ccc(OCCOc3ccc(F)cc3)cc21
IC50 [1]: 323 nM | IC50 [2]: 7.4 nM | Ratio IC50 (Homo sapiens): 43

O=C1OCc2ccc(OCc3ccc(Cl)cc3)cc21
IC50 [1]: 172 nM | IC50 [2]: 2.8 nM | Ratio IC50 (Homo sapiens): 61

O=C1OCc2ccc(OCCCc3ccccc3)cc21
Activity [4]: 86% | Ki [5]: 25 nM | IC50 [1]: 96 nM | Ki [6]: 62 nM | Activity [7]: 45% | IC50 [2]: 6.2 nM | Ratio IC50 (Homo sapiens): 16

O=C1OCc2ccc(OCCc3ccc(Cl)cc3)cc21
IC50 [1]: 498 nM | IC50 [2]: 48 nM | Ratio IC50 (Homo sapiens): 10

O=C1OCc2ccc(NCc3ccccc3)cc21
IC50 [1]: 59900 nM | inhibition (INH) [8]: Not Active

O=C1OCc2ccc(OCc3ccc(I)cc3)cc21
IC50 [1]: 344 nM | IC50 [2]: 1.8 nM | Ratio IC50 (Homo sapiens): 189

O=C1OCc2ccc(OCCOc3ccc(Br)cc3)cc21
IC50 [1]: 240 nM | IC50 [2]: 12 nM | Ratio IC50 (Homo sapiens): 20

O=C1OCc2ccc(OCc3ccccc3)cc21
IC50 [1]: 1190 nM | IC50 [9]: 230 nM | IC50 [2]: 24 nM | Ratio IC50 (Homo sapiens): 50 | Ratio IC50 [10]: 1000

O=C1OCc2ccc(OCCOc3ccccc3)cc21
IC50 [1]: 1910 nM | IC50 [2]: 18 nM | Ratio IC50 (Homo sapiens): 106

O=C1OCc2ccc(OCC3CCCCC3)cc21
IC50 [1]: 185 nM | IC50 [2]: 12 nM | Ratio IC50 (Homo sapiens): 16

O=C1OCc2ccc(OCc3ccc(C(F)(F)F)cc3)cc21
Activity [11]: 14% | IC50 [1]: 304 nM | Activity [12]: 68% | Ki [13]: 0.6 nM | IC50 [2]: 1.4 nM | inhibition (INH) [14]: Active | Ki [15]: 0.46 nM | Ratio IC50 (Homo sapiens): 214 | Ki [16]: 0.7 nM
